Experimental data published in ChEMBL document CHEMBL2311435, “Development of 18F-labeled picolinamide probes for PET imaging of malignant melanoma” (J Med Chem, 2013).

How the values were obtained:
Settings in all cases: in vivo
Stomach [1] = assay: Biodistribution in stomach of C57BL/6 mouse xenografted with mouse B16F10 cells at 3.7 MBq, iv after 1 hr by gamma-scintillation counting analysis; assay type: ADME, organism-based, B16-F10
Method in brief: (§1)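 1.0 × 10^6 B16F10 cells in PBS injected subcutaneously into the right shoulder of C57BL/6 mice, grown to 0.5 cm (~10 day). Tail-vein injection of about 3.7 MBq (100 μCi) 18F probe in PBS (0.1 M, pH 7.4). Killed at 1.0 or 2.0 h p.i. (n = 4 per group). Tissues excised, weighed and gamma-counted; uptake expressed as %ID/g, mean ± SD.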

Liver = assay: Biodistribution in liver of C57BL/6 mouse xenografted with mouse B16F10 cells at 3.7 MBq, iv after 1 hr by gamma-scintillation counting analysis; assay type: ADME, organism-based, B16-F10; method in brief: as §1
Heart = assay: Biodistribution in heart of C57BL/6 mouse xenografted with mouse B16F10 cells at 3.7 MBq, iv after 1 hr by gamma-scintillation counting analysis; assay type: ADME, organism-based, B16-F10; method in brief: as §1
[2] = Drug uptake in tumor of C57BL/6 mouse xenografted with mouse B16F10 cells at 3.7 MBq, iv after 5 mins by PET imaging analysis; assay type: ADME, organism-based, Neoplasm, B16-F10
Method in brief: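 Dynamic small-animal PET in B16F10 tumor-bearing mice (n = 4) after tail-vein injection of ~3.7 MBq (100 μCi). Scanning began ~2.0 min post-injection and ran 35 min (6×20 s, 8×60 s, 10×150 s; 24 frames). ROI counts converted to %ID/g assuming 1 g/ml tissue density. No attenuation correction.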

Mus musculus [3] = assay: Biodistribution in tumor of C57BL/6 mouse xenografted with mouse B16F10 cells at 3.7 MBq, iv after 1 hr by gamma-scintillation counting analysis; assay type: ADME, organism-based, Neoplasm, B16-F10; method in brief: as §1
[4] = Drug uptake in tumor of C57BL/6 mouse xenografted with mouse B16F10 cells at 3.7 MBq, iv after 0.5 hrs by PET imaging analysis; assay type: ADME, organism-based, Neoplasm, B16-F10
Method in brief: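 Static small-animal PET at 0.5, 1 and 2 h after tail-vein injection of ~3.7 MBq (100 μCi) into B16F10-bearing C57BL/6 mice (n = 4 per probe). Isoflurane anesthesia, 5% induction and 2% maintenance in O2. Decay-corrected images. ROI-derived %ID/g assumes 1 g/ml density, without attenuation correction. Mean ± SD.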

Nucleic Acid [5] = assay: Ratio of drug uptake in tumor to muscle of C57BL/6 mouse xenografted with mouse B16F10 cells at 3.7 MBq, iv after 2 hrs by gamma-scintillation counting analysis; assay type: ADME, organism-based, B16-F10
Method in brief: (§2)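 Same subcutaneous B16F10 model and tail-vein dose of about 3.7 MBq (100 μCi), n = 4 per group. Dissection at 1 or 2 h p.i. Gamma-counter %ID/g of tumor divided by that of blood, lung, liver or muscle, given as mean ± SD.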

Nucleic Acid [6] = assay: Ratio of drug uptake in tumor to liver of C57BL/6 mouse xenografted with mouse B16F10 cells at 3.7 MBq, iv after 2 hrs by gamma-scintillation counting analysis; assay type: ADME, organism-based, B16-F10; method in brief: as §2
Mus musculus [7] = assay: Biodistribution in eye of C57BL/6 mouse xenografted with mouse B16F10 cells at 3.7 MBq, iv after 2 hrs by gamma-scintillation counting analysis; assay type: ADME, organism-based, B16-F10; method in brief: as §1
Stomach [8] = assay: Biodistribution in stomach of C57BL/6 mouse xenografted with mouse B16F10 cells at 3.7 MBq, iv after 2 hrs by gamma-scintillation counting analysis; assay type: ADME, organism-based, B16-F10; method in brief: as §1
Mus musculus [9] = assay: Biodistribution in lungs of C57BL/6 mouse xenografted with mouse B16F10 cells at 3.7 MBq, iv after 2 hrs by gamma-scintillation counting analysis; assay type: ADME, organism-based, Lung, B16-F10; method in brief: as §1
Mus musculus [10] = assay: Biodistribution in tumor of C57BL/6 mouse xenografted with mouse B16F10 cells at 3.7 MBq, iv after 2 hrs by gamma-scintillation counting analysis; assay type: ADME, organism-based, Neoplasm, B16-F10; method in brief: as §1
Mus musculus [11] = assay: Biodistribution in eye of C57BL/6 mouse xenografted with mouse B16F10 cells at 3.7 MBq, iv after 1 hr by gamma-scintillation counting analysis; assay type: ADME, organism-based, B16-F10; method in brief: as §1
Muscle tissue = assay: Biodistribution in muscle of C57BL/6 mouse xenografted with mouse B16F10 cells at 3.7 MBq, iv after 1 hr by gamma-scintillation counting analysis; assay type: ADME, organism-based, B16-F10; method in brief: as §1
Kidney = assay: Biodistribution in kidney of C57BL/6 mouse xenografted with mouse B16F10 cells at 3.7 MBq, iv after 1 hr by gamma-scintillation counting analysis; assay type: ADME, organism-based, B16-F10; method in brief: as §1

- Drug uptake (Stomach [1]): 4.26 % ID/g
- Drug uptake (Liver): 4.71 % ID/g
- Drug uptake (Heart): 1.17 % ID/g
- Drug uptake [2]: 5.28 % ID/g
- Drug uptake (Mus musculus [3]): 15.2 % ID/g
- Drug uptake [4]: 12.74 % ID/g
- Ratio (Nucleic Acid [5]): 36.79
- Ratio (Nucleic Acid [6]): 5.14
- Drug uptake (Mus musculus [7]): 32.83 % ID/g
- Drug uptake (Stomach [8]): 1.47 % ID/g
- Drug uptake (Mus musculus [9]): 0.69 % ID/g
- Drug uptake (Mus musculus [10]): 16.97 % ID/g
- Drug uptake (Mus musculus [11]): 37.47 % ID/g
- Drug uptake (Muscle tissue): 1.16 % ID/g
- Drug uptake (Kidney): 3.32 % ID/g
Structure (SMILES): CCN(CC)CCNC(=O)c1ccc([18F])cn1
